Laboratory results reported in ChEMBL document CHEMBL1133471, “Sequential cytotoxicity: a theory evaluated using novel 2-[4-(3-aryl-2-propenoyloxy)phenylmethylene]cyclohexanones and related compounds” (J Med Chem, 2000).
Starred links: 1 amine or outer side, 2 acyl side, 3 side chain; linkers in the order of their positions; H or OH if unused. Positions of bridges follow the written chain, without caps; N, C: chain ends. Non-standard residues stand in square brackets, D forms with d. Residues, ends and D or L forms follow the SMILES beside them. Chains are numbered I, II in the order given. Actinocin(1to9) = Cc1c2oc3c(C)ccc(C(=O)[*:2])c3nc-2c(C(=O)[*:1])c(N)c1=O; NMeV = CN[C@H](C(=O)O)C(C)C; Sar = CNCC(=O)O

Assays:
CCRF-CEM = experiment: Concentration required to inhibit 50% of cell growth on CEM lymphocytes.; format: functional, cell-based; conditions: Homo sapiens
In short: (§1)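 Murine P388 D1 and L1210 leukemia cells and human Molt 4/C8 and CEM T-lymphocytes were tested. IC50 is the concentration inhibiting 50% of growth.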

Colon carcinoma cell = experiment: Mean graph mid point was measured on colon cancer cells.; format: functional, Homo sapiens
In short: (§2)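 Human tumor panel of about 55 lines: leukemia, melanoma, non-small-cell lung, colon, CNS, ovarian, renal, prostate and breast. Compounds generally tested from 10^-4 to 10^-8 M, noting 50% growth inhibition for each line. Mean graph midpoints taken for all lines, leukemic lines and colon lines. Duplicate or triplicate runs were averaged.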

Tumor cancer cell line = experiment: (§3) Mean graph mid point was measured on all cell lines.; format: functional, Homo sapiens; in short: as §2
leukaemia cell line [1] = experiment: Mean graph mid point was measured on leukemic cells.; format: functional, Homo sapiens; in short: as §2
MOLT-4 = experiment: Concentration required to inhibit 50% of cell growth on human Molt 4/C8 cells.; format: functional, cell-based; in short: as §1
Mus musculus [2] = experiment: Ip score was calculated by implanting different tumor cell lines in hollow fibres in mice by the intraperitoneal route(Net cell kill was observed it indicates the cytotoxicity was occurred); format: functional
[3] = Selectivity index is the ratio of MG MID value for all cell lines to that of colon cancer cells; format: functional
[4] = Selectivity index is the ratio of MG MID value for all cell lines to that of leukemic cells; format: functional
L1210 = experiment: Concentration required to inhibit 50% of cell growth on murine L1210 cells.; format: functional, cell-based; conditions: Mus musculus; in short: as §1
P388 = experiment: Concentration required to inhibit 50% of cell growth on murine P388 D1 cells.; format: functional, cell-based; conditions: Mus musculus
Mus musculus [5] = species on record: Mus musculus; experiment: Sc score was calculated by implanting different tumor cell lines in hollow fibres in mice by the occurred); format: functional
In short: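 Mice carried hollow fibers with 12 human tumor lines (colon, breast, NSCLC, melanoma, ovarian, CNS) implanted ip and sc. Compounds were given ip at two doses daily for 4 days. Fibers were collected 1 day after the last dose. Viable cell mass was measured by MTT formazan conversion, giving the sc score.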

Homo sapiens [6] = species on record: Homo sapiens; experiment: Inhibition of RNA synthesis was evaluated on human Jurkat T-cells after 8 hours.; format: functional; design: concentration or dose not given beside the values
Homo sapiens [7] = species on record: Homo sapiens; experiment: Inhibition of protein synthesis was evaluated on human Jurkat T-cells after 8 hours.; format: functional; design: concentration or dose not given beside the values
Homo sapiens [8] = species on record: Homo sapiens; experiment: (§4) Inhibitory concentration was evaluated on human Jurkat T-cells after their exposure for 48 hours; format: functional, cell-based
In short: (§5)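 Human Jurkat T cells exposed to compounds for 48 h. Viability scored by nigrosin dye exclusion, used in place of trypan blue. IC50 and IC80 taken from the resulting viability data.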

Homo sapiens [9] = species on record: Homo sapiens; experiment: as §4; format: functional; in short: as §5
Homo sapiens [10] = species on record: Homo sapiens; experiment: Apoptotic index calculated using human Jurkat T cells; format: functional
In short: (§6)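 Jurkat T cells exposed at concentrations giving IC80 (IC80 determined after 48 h exposure). Nuclei stained with ethidium bromide (0.1% w/v) plus acridine orange (0.1% w/v). Apoptotic index = (cells with apoptotic nuclei / cells counted) × 100.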

Homo sapiens [11] = species on record: Homo sapiens; experiment: Apoptotic index was evaluated on human Jurkat T-cells after 24 hours.(Using 80% inhibitory concentration); format: functional; in short: as §6
Mus musculus [12] = experiment: Ip score was calculated by implanting different tumor cell lines in hollow fibres in mice by the intraperitoneal route (Net cell kill was not observed).; format: functional
Mus musculus [13] = experiment: sc score was calculated by implanting different tumor cell lines in hollow fibres in mice by the subcutaneously route (Net cell kill was not observed).; format: functional
[14] = test system: Panel colon (Carcinoma cell lines); experiment: Mean graph mid point was measured on colon cancer cell lines.; format: functional, Homo sapiens; in short: as §2
Tumor cell line = experiment: as §3; format: functional, Homo sapiens; in short: as §2
leukaemia cell line [15] = experiment: Mean graph mid point was measured on leukemicell lines.; format: functional, Homo sapiens; in short: as §2
Mus musculus [16] = experiment: Ip score was calculated by implanting different tumor cell lines in hollow fibres in mice by the intraperitoneal route (Net cell kill was not observed); format: functional
Mus musculus [17] = experiment: Sc score was calculated by implanting different tumor cell lines in hollow fibres in mice by the subcutaneously route (Net cell kill was not observed); format: functional

Compound | IC50 (CCRF-CEM) [µM] | MG MID (Colon carcinoma cell) [µM] | MG MID (Tumor cancer cell line) [µM] | MG MID (leukaemia cell line [1]) [µM] | IC50 (MOLT-4) [µM] | SI [3] | SI [4] | IC50 (L1210) [µM] | IC50 (P388) [µM] | also measured
CN(C)CC1CCC/C(=C\c2ccc(OC(=O)/C=C/c3ccccc3)cc2)C1=O.Cl (stereo unspecified) | 42.8 | 2.21 | 2.41 | 1.06 | 39.5 | 1.1 | 2.3 | 32.8 | 4.02 | Ip score (Mus musculus [2]): 12; Subcut score (Mus musculus [5]): 14
COc1ccc(C(=O)Oc2ccc(/C=C3\CCCC(CN(C)C)C3=O)cc2)cc1 (stereo unspecified) | 5.07 | – | – | – | 2.36 | – | – | 2.87 | 0.332 | –
COc1ccc(/C=C/C(=O)Oc2ccc(/C=C3\CCCC(CN(C)C)C3=O)cc2)cc1 (stereo unspecified) | – | – | – | – | – | – | – | – | 2.41 | –
Cc1ccc(/C=C/C(=O)Oc2ccc(/C=C3\CCCC(CN(C)C)C3=O)cc2)cc1 (stereo unspecified) | 7.02 | – | – | – | 3.39 | – | – | 2.43 | 1.29 | –
CN(C)CC1CCC/C(=C\c2ccc(OC(=O)/C=C/c3ccc(Br)cc3)cc2)C1=O.Cl (stereo unspecified) | 4.44 | – | – | – | 3.06 | – | – | 1.78 | 4.03 | Inhibition (Homo sapiens [6]): 84.5%; Inhibition (Homo sapiens [7]): 46.6%; IC50 (Homo sapiens [8]): 4.47 µM; IC80 (Homo sapiens [9]): 7.63 µM; Apoptotic index (Homo sapiens [10]): 59.2
CN(C)CC1CCC/C(=C\c2ccc(OC(=O)/C=C/c3ccc(F)cc3)cc2)C1=O (stereo unspecified) | 6 | – | – | – | 3.78 | – | – | 1.84 | 4.55 | –
CN(C)CC1CCC/C(=C\c2ccc(OC(=O)c3ccccc3)cc2)C1=O (stereo unspecified) | 29.4 | – | – | – | 24.1 | – | – | 23.4 | 0.18 | –
O=C(CCc1ccccc1)Oc1ccc(/C=C2\CCCCC2=O)cc1 | 34.4 | – | – | – | 31.1 | – | – | 52.4 | 21.9 | –
Cc1ccc(/C=C/C(=O)Oc2ccc(/C=C3\CCCCC3=O)cc2)cc1 | 230 | – | – | – | 156 | – | – | 202 | > 50 | –
O=C(/C=C/c1ccccc1)Oc1ccc(/C=C2\CCCCC2=O)cc1 | 26 | 29.1 | 36.3 | 8.32 | 30.7 | 1.3 | 4.4 | 30.7 | 20.3 | –
O=C(/C=C/c1ccc(Br)cc1)Oc1ccc(/C=C2\CCCCC2=O)cc1 | 131 | – | – | – | 180 | – | – | 127 | > 50 | Apoptotic index (Homo sapiens [11]): 23.3; Inhibition (Homo sapiens [6]): 77.5%; Inhibition (Homo sapiens [7]): 69.1%; IC50 (Homo sapiens [8]): 19.8 µM; IC80 (Homo sapiens [9]): 31.7 µM; Apoptotic index (Homo sapiens [10]): 23.3
COc1ccc(/C=C/C(=O)Oc2ccc(/C=C3\CCCCC3=O)cc2)cc1 | 8.78 | 25.4 | 49.7 | 9.36 | 2.06 | 2 | 5.3 | 10.2 | 9.03 | –
O=C1CCCC/C1=C\c1ccc(OC(=O)c2ccccc2)cc1 | – | – | – | – | – | – | – | – | > 50 | –
O=C1CCCC/C1=C\c1ccc(OC(=O)c2ccc(Cl)cc2)cc1 | 41 | – | – | – | 38 | – | – | 3.33 | 25.5 | –
O=C(/C=C/c1ccc(Cl)c(Cl)c1)Oc1ccc(/C=C2\CCCCC2=O)cc1 | 63.8 | 100 | 91.2 | 53 | 47.3 | 0.9 | 1.7 | 64.8 | > 50 | –
Cc1ccc(C(=O)Oc2ccc(/C=C3\CCCCC3=O)cc2)cc1 | 22.7 | – | – | – | 25.6 | – | – | 44.8 | > 50 | –
COc1ccc(C(=O)Oc2ccc(/C=C3\CCCCC3=O)cc2)cc1 | 36.1 | – | – | – | 34 | – | – | 43.4 | > 50 | –
CN(C)CC1CCC/C(=C\c2ccc(OC(=O)c3ccc(Cl)cc3)cc2)C1=O.Cl (stereo unspecified) | 6.15 | 1.21 | 1.66 | 0.307 | 5.11 | 1.4 | 5.4 | 5.61 | 0.425 | Ip score (Mus musculus [12]): 2; Inhibition (Homo sapiens [6]): 88.4%; Inhibition (Homo sapiens [7]): 62%; IC50 (Homo sapiens [8]): 3.5 µM; IC80 (Homo sapiens [9]): 5.6 µM; Subcut score (Mus musculus [13]): 10; Apoptotic index (Homo sapiens [10]): 73.3
CN(C)CC1CCC/C(=C\c2ccc(OC(=O)/C=C/c3ccc(Cl)c(Cl)c3)cc2)C1=O.Cl (stereo unspecified) | 5.82 | – | – | – | 4.57 | 1.5 | 4.3 | 3.31 | 4.18 | MG MID [14]: 2.38 µM; MG MID (Tumor cell line): 3.57 µM; MG MID (leukaemia cell line [15]): 0.83 µM
CN(C)CC1CCC/C(=C\c2ccc(OC(=O)/C=C/c3ccc(Cl)cc3)cc2)C1=O.Cl (stereo unspecified) | 3.56 | 2.3 | 3.58 | 0.864 | 2.65 | 1.6 | 4.1 | 1.74 | 1.61 | Ip score (Mus musculus [16]): 0; Inhibition (Homo sapiens [6]): 78%; Inhibition (Homo sapiens [7]): 37%; IC50 (Homo sapiens [8]): 2.53 µM; IC80 (Homo sapiens [9]): 4.04 µM; Subcut score (Mus musculus [17]): 6; Apoptotic index (Homo sapiens [10]): 87
O=C(/C=C/c1ccc(Cl)cc1)Oc1ccc(/C=C2\CCCCC2=O)cc1 | 63.4 | 81 | 91.2 | 60.5 | 78.6 | 1.1 | 1.5 | 64.3 | > 50 | –
O=C(/C=C/c1ccc(F)cc1)Oc1ccc(/C=C2\CCCCC2=O)cc1 | 14.4 | – | – | – | 26.6 | – | – | 30.9 | > 50 | –
N[C@@H](Cc1ccc(N(CCCl)CCCl)cc1)C(=O)O | – | 44.6 | 23.5 | 4.65 | – | – | – | – | – | Inhibition (Homo sapiens [6]): 85.1%; Inhibition (Homo sapiens [7]): 17.3%; IC50 (Homo sapiens [8]): 2.2 µM
C[C@@H]1C[C@@H]([C@H](O)CC2CC(=O)NC(=O)C2)C(=O)[C@@H](C)C1 [CYCLOHEXIMIDE] | – | – | – | – | – | – | – | – | – | Inhibition (Homo sapiens [6]): 93.3%; Inhibition (Homo sapiens [7]): 71.9%; IC50 (Homo sapiens [8]): 0.93 µM; Apoptotic index (Homo sapiens [10]): 38.3
Cc1c2oc3c(C)ccc(C(=O)N[C@@H]4C(=O)N[C@H](C(C)C)C(=O)N5CCC[C@H]5C(=O)N(C)CC(=O)N(C)[C@@H](C(C)C)C(=O)O[C@@H]4C)c3nc-2c(C(=O)N[C@@H]2C(=O)N[C@H](C(C)C)C(=O)N3CCC[C@H]3C(=O)N(C)CC(=O)N(C)[C@@H](C(C)C)C(=O)O[C@@H]2C)c(N)c1=O [DACTINOMYCIN] (I: T[dV]P[Sar][NMeV] / II: T[dV]P[Sar][NMeV]; ester I:1-I:C, II:1-II:C; linker I:N-II:N via Actinocin(1to9)) | – | – | – | – | – | – | – | – | – | Inhibition (Homo sapiens [6]): 90.5%; Inhibition (Homo sapiens [7]): 49.2%; IC50 (Homo sapiens [8]): 0.0045 µM; IC80 (Homo sapiens [9]): 0.0072 µM; Apoptotic index (Homo sapiens [10]): 35.5
O=c1[nH]cc(F)c(=O)[nH]1 [FLUOROURACIL] | 8.9 | 7.9 | 32.6 | 27.6 | 23 | – | – | 0.28 | 0.49 | –
C=C1C(=O)O[C@@H]2C[C@@H](C)[C@@H]3C=CC(=O)[C@@]3(C)[C@@H](O)[C@H]12 [HELENALIN] | – | 1.42 | 1.45 | 0.62 | – | 1 | 2.3 | – | – | –
